Data: ChEMBL document CHEMBL1811827, “Novel nonsecosteroidal vitamin D3 carboxylic acid analogs for osteoporosis, and SAR analysis” (Bioorg Med Chem, 2011)
Values belong to the compound of their own block, whether it stands above or below them.

What was measured:
[1] = target: T1, Vitamin D3 receptor (Homo sapiens) (UniProt P11473); assay: Agonist activity at human VDR in human MG63 cells assessed as stimulation of VDRE-mediated luciferase reporter gene activity relative to 1,25(OH)2D3; assay type: functional, cell-based; set-up: concentration or dose not given beside the values; conditions: MG-63
T1 sequence (whole entry): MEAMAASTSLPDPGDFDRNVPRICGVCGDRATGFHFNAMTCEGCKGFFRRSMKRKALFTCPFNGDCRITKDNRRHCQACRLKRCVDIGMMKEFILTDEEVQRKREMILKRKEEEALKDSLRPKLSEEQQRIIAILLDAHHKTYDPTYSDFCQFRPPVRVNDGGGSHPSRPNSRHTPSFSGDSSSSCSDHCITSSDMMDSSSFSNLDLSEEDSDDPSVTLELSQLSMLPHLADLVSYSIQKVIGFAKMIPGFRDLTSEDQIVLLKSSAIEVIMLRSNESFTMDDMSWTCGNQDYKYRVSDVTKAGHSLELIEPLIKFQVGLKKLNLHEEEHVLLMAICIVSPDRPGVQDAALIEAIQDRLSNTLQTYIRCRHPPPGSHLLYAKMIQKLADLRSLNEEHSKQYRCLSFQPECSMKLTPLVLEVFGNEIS

[2] = target: T1, Vitamin D3 receptor (Homo sapiens); assay: Agonist activity at human VDR in human MG63 cells assessed as stimulation of osteocalcin production by enzyme immunoassay relative to 1,25(OH)2D3; assay type: functional, cell-based; set-up: concentration or dose not given beside the values; conditions: MG-63
[3] = Cmax in Sprague-Dawley rat at 100 ug/kg, po; assay type: ADME, organism-based; set-up: dose 100 ug/kg, route oral; conditions: in vivo, 0.1 mg/kg
Outline: (§1)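 Rats given 100 µg/kg orally or intravenously; F, T1/2, Cmax, AUCinf, MRT and total clearance derived.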

[4] = Total clearance in Sprague-Dawley rat at 100 ug/kg, po; assay type: ADME, organism-based; conditions: in vivo, 0.1 mg/kg; outline: as §1
[5] = Mean residence time in Sprague-Dawley rat at 100 ug/kg, iv; assay type: ADME, organism-based; conditions: in vivo, 0.1 mg/kg; outline: as §1
Rattus norvegicus [6] = assay: Toxicity in ovariectomized Sprague-Dawley rat osteoporosis model assessed as induction of hypercalcemia at […], po administered once daily for 5 times per week; assay type: organism-based; conditions: in vivo
[7] = Total clearance in Sprague-Dawley rat at 100 ug/kg, iv; assay type: ADME, organism-based; conditions: in vivo, 0.1 mg/kg; outline: as §1
Rattus norvegicus [8] = assay: Toxicity in ovariectomized Sprague-Dawley rat osteoporosis model assessed as body weight loss at 2 ug/kg, po administered once daily for 5 times per week; assay type: organism-based; conditions: in vivo, 0.002 mg/kg
Rattus norvegicus [9] = assay: Toxicity in ovariectomized Sprague-Dawley rat osteoporosis model assessed as induction of hypercalcemia at 2 ug/kg, po administered once daily for 5 times per week; assay type: organism-based; conditions: in vivo, 0.002 mg/kg
Outline: (§2)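 Female Sprague–Dawley rats, 8 weeks old, ovariectomized or sham-operated; from one day post-surgery, OVX groups (n = 8) given 0.22, 0.67 or 2.0 µg/kg orally in MCT vehicle (1 mL/kg), five times per week for 4 weeks. 24 h after last dose, serum calcium by autoanalyzer and distal femur BMD by dual-energy X-ray absorptiometry.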

Rattus norvegicus [10] = assay: Prevention of bone mineral density loss in ovariectomized Sprague-Dawley rat osteoporosis model administered orally once daily for 5 times per week; assay type: functional, organism-based; outline: as §2
[11] = Mean residence time in Sprague-Dawley rat at 100 ug/kg, po; assay type: ADME, organism-based; conditions: in vivo, 0.1 mg/kg; outline: as §1
[12] = Half life in Sprague-Dawley rat at 100 ug/kg, iv; assay type: ADME, organism-based; conditions: in vivo, 0.1 mg/kg; outline: as §1
[13] = AUC (infinity) in Sprague-Dawley rat at 100 ug/kg, po; assay type: ADME, organism-based; set-up: dose 100 ug/kg, time infinity, route oral; conditions: plasma, 0.1 mg/kg; outline: as §1
Rattus norvegicus [14] = assay: Toxicity in ovariectomized Sprague-Dawley rat osteoporosis model assessed as body weight loss at […], po administered once daily for 5 times per week; assay type: organism-based; conditions: in vivo
[15] = AUC (infinity) in Sprague-Dawley rat at 100 ug/kg, iv; assay type: ADME, organism-based; set-up: dose 100 ug/kg, time infinity, route intravenous; conditions: plasma, 0.1 mg/kg; outline: as §1
[16] = Half life in Sprague-Dawley rat at 100 ug/kg, po; assay type: ADME, organism-based; conditions: in vivo, 0.1 mg/kg; outline: as §1
[17] = Oral bioavailability in Sprague-Dawley rat at 100 ug/kg; assay type: ADME, organism-based; conditions: in vivo, 0.1 mg/kg; outline: as §1

Compound: CCC(CC)(c1ccc(OCC(=O)O)c(C)c1)c1ccc(OCC(O)C(C)(C)C)c(C)c1 (racemic)
- Activity [1]: 1.4%
- Activity [2]: < 13%

Compound: CCC(CC)(c1ccc(OCCCC(=O)O)c(C)c1)c1ccc(OCC(O)C(C)(C)C)c(C)c1 (racemic)
- Activity [1]: 2.6%
- Activity [2]: < 13%

Compound: CCC(CC)(c1ccc(OCC(O)C(C)(C)C)c(C)c1)c1ccc(OC[C@@H](O)CCC(=O)O)c(C)c1 (mixture of isomers)
- Cmax [3]: 11.6 ng/mL
- CL/F [4]: 11.5 mL/min/kg
- MRT [5]: 9.2 h
- Activity (Rattus norvegicus [6]): Non-toxic
- clearance [7]: 1.47 mL/min/kg
- Activity (Rattus norvegicus [8]): Toxic
- Activity (Rattus norvegicus [9]): Toxic
- inhibition (Rattus norvegicus [10]): Dose-dependent effect
- MRT [11]: 12.3 h
- half-life [12]: 10.6 h
- AUC(0-inf) [13]: 151 ng·h/mL
- Activity [1]: 20%
- Activity (Rattus norvegicus [14]): Non-toxic
- AUC(0-inf) [15]: 1150 ng·h/mL
- half-life [16]: 8 h
- Activity [2]: 484%
- bioavailability [17]: 13%

Compound: CCC(CC)(c1ccc(OCCC(=O)O)c(C)c1)c1ccc(OCC(O)C(C)(C)C)c(C)c1 (racemic)
- Activity [1]: 6.2%
- Activity [2]: 49%

Now from value to compound:

- Activity [1]: 16%
- Activity [2]: 168%
Compound: CCC(CC)(c1ccc(CCC(O)C(C)(C)C)c(C)c1)c1ccc(OCCCCCC(=O)O)c(C)c1 (racemic)

- Activity [1]: 31%
- Activity [2]: 368%
Compound: CCC(CC)(c1ccc(CCC(O)C(C)(C)C)c(C)c1)c1ccc(OCCCCC(=O)O)c(C)c1 (racemic)

- Activity [1]: 52%
- Activity [2]: 68%
Compound: CCC(CC)(c1ccc(CCC(O)C(C)(C)C)c(C)c1)c1ccc(OC[C@@H](O)CCC(=O)O)c(C)c1 (mixture of isomers)

- Cmax [3]: 3.6 ng/mL
- CL/F [4]: 156 mL/min/kg
- MRT [5]: 0.5 h
- clearance [7]: 50.9 mL/min/kg
- MRT [11]: 3.8 h
- half-life [12]: 1.3 h
- AUC(0-inf) [13]: 10.9 ng·h/mL
- Activity [1]: 19%
- AUC(0-inf) [15]: 32.9 ng·h/mL
- half-life [16]: 3.1 h
- Activity [2]: 205%
- bioavailability [17]: 33%
Compound: CCC(CC)(c1ccc(OCCCCC(=O)O)c(C)c1)c1ccc(OCC(O)C(C)(C)C)c(C)c1 (racemic)

- Activity [1]: 2.2%
- Activity [2]: 9.3%
Compound: CCC(CC)(c1ccc(CCC(O)C(C)(C)C)c(C)c1)c1ccc(OCCCCCCC(=O)O)c(C)c1 (racemic)
